This passage reports IC50 results from BindingDB's records for doi:10.1016/j.bmcl.2009.05.124 (Amgen, 2009).

Each structure is given as a SMILES string.

The assay has as its target Neuromedin-B receptor (Homo sapiens, UniProt P28336). Description: Displacement of [125I]-(D-Tyr0)NMB from human neuromedin B receptor transfected in HEK293 cells. In outline:
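Whole-cell competition binding used 1 × 10⁶ HEK293 cells stably transfected with hNMBR, with 150 pM ¹²⁵I-[D-Tyr0]NMB (2200 Ci/mmol), in DMEM for 1 h at room temperature. Bound ligand was separated by filtration and total bound counts were measured. Day-to-day standard error was <30%; well-to-well variability was <10%.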
For orientation: Displacement assays read how much labelled ligand stays bound in the presence of the test substance.

Sequence of Neuromedin-B receptor (P28336 whole entry): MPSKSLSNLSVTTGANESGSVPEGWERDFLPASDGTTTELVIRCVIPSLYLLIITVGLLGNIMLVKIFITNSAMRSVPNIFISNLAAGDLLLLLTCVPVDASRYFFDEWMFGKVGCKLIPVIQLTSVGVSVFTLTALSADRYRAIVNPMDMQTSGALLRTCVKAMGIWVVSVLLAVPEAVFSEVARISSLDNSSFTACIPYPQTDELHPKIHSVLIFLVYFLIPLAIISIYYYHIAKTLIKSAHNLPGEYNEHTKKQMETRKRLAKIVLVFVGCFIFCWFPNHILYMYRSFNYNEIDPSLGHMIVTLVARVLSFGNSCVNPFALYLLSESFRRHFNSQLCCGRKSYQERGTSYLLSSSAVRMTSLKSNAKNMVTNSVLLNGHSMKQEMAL

As for `CC1(C)CC(=O)C2C(=Nc3ccc(C#N)cc3NC2c2c(F)cccc2Cl)C1` (configuration not stated) [11-(2-chloro-6-fluorophenyl)-3,3-dimethyl-1-oxo-2,3,4,5,10,11-hexahydro-1H-dibenzo[b,e][1,4]diazepine-8-carbonitrile], the IC50 (in general, the concentration that inhibits the measured activity by half) is 1300 nM.
The value for `Cc1ccc2c(c1)NC(c1ccccc1C(F)(F)F)C1C(=O)CC(C)(C)CC1=N2` (configuration not stated) [3,3,8-trimethyl-11-(2-(trifluoromethyl)phenyl)-2,3,4,5,10,11-hexahydro-1H-dibenzo[b,e][1,4]diazepin-1-one] was 250 nM.
The value for `CC1(C)CC(=O)C2C(=Nc3ccc(O)cc3NC2c2c(F)cccc2Cl)C1` (configuration not stated) [11-(2-chloro-6-fluorophenyl)-8-hydroxy-3,3-dimethyl-2,3,4,5,10,11-hexahydro-1H-dibenzo[b,e][1,4]diazepin-1-one] was 10000 nM; that for `Cc1ccc2c(c1)NC(c1ccccc1C(F)(F)F)C1C(=O)CC3(CCCC3)CC1=N2` (stereo not drawn) [(-)-8'-methyl-11'-(2-(trifluoromethyl)phenyl)-4',5',10',11'-tetrahydrospiro[cyclopentane-1,3'-dibenzo[b,e][1,4]diazepin]-1'(2'H)-one] was 96 nM; that for `Cc1ccc2c(c1)NC(c1ccccc1F)C1C(=O)CC(C)(C)CC1=N2` (configuration not stated) [11-(2-fluorophenyl)-3,3,8-trimethyl-2,3,4,5,10,11-hexahydro-1H-dibenzo[b,e][1,4]diazepin-1-one] was 1300 nM.
For `CC1(C)CC(=O)C2C(=Nc3ccc(C(=O)O)cc3NC2c2c(F)cccc2Cl)C1` (configuration not stated) [11-(2-chloro-6-fluorophenyl)-3,3-dimethyl-1-oxo-2,3,4,5,10,11-hexahydro-1H-dibenzo[b,e][1,4]diazepine-8-carboxylic acid] the value was 10000 nM; for `Cc1ccc2c(c1)NC(c1c(F)cccc1Cl)C1C(=O)CCC1=N2` (configuration not stated) [10-(2-chloro-6-fluorophenyl)-7-methyl-2,3,9,10-tetrahydrobenzo[b]cyclopenta[e][1,4]diazepin-1(4H)-one], 10000 nM; for `CC1(C)CC(=O)C2C(=Nc3ccc(OC(F)(F)F)cc3NC2c2c(F)cccc2Cl)C1` (configuration not stated) [11-(2-chloro-6-fluorophenyl)-3,3-dimethyl-8-(trifluoromethoxy)-2,3,4,5,10,11-hexahydro-1H-dibenzo[b,e][1,4]diazepin-1-one], 1300 nM.
The molecule `CC1(C)CC(=O)C2C(=Nc3ccc(C(N)=O)cc3NC2c2c(F)cccc2Cl)C1` (configuration not stated) [11-(2-chloro-6-fluorophenyl)-3,3-dimethyl-1-oxo-2,3,4,5,10,11-hexahydro-1H-dibenzo[b,e][1,4]diazepine-8-carboxamide] had an IC50 of 10000 nM.
For `Cc1ccc2c(c1)NC(c1c(F)cccc1Cl)C1C(=O)CC3(CCCC3)CC1=N2` (configuration not stated) [11'-(2-chloro-6-fluorophenyl)-8'-methyl-4',5',10',11'-tetrahydrospiro[cyclopentane-1,3'-dibenzo[b,e][1,4]diazepin]-1'(2'H)-one] the value was 280 nM; for `CSc1ccccc1C1Nc2cc(C)ccc2N=C2CC3(CCCC3)CC(=O)C21` (configuration not stated) [8'-methyl-11'-(2-(methylthio)phenyl)-4',5',10',11'-tetrahydrospiro[cyclopentane-1,3'-dibenzo[b,e][1,4]diazepin]-1'(2'H)-one], 250 nM.
For `Cc1ccc2c(c1)NC(c1ccccc1Cl)C1C(=O)CC(C)(C)CC1=N2` (configuration not stated) [11-(2-chlorophenyl)-3,3,8-trimethyl-2,3,4,5,10,11-hexahydro-1H-dibenzo[b,e][1,4]diazepin-1-one] the value was 280 nM.
